According to publication PMC2874468 (Journal of the American Chemical Society, 2010):
Where “and” joins values, the source holds several entries; their conditions need not be identical. Equal values may be shown once.

What was measured:
[1] = target: farnesyl diphosphate synthase; settings: read-out: Ki, farnesyl diphosphate synthase inhibition; previous work ref 22; cited from earlier work
A. aeolicus IspH = target: T1, A. aeolicus IspH (Aquifex aeolicus, UniProt O67625); test: IspH enzyme inhibition assay; format: biochemical
T1 sequence (O67625 1-289): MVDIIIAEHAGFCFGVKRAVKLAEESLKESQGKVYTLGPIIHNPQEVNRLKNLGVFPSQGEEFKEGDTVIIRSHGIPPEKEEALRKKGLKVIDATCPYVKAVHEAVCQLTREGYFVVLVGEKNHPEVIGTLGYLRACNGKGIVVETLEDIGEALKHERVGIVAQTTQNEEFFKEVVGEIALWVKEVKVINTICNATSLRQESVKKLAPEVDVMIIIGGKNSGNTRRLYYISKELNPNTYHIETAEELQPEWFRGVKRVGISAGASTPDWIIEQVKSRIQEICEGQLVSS
In short: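 Ni-NTA-purified recombinant enzyme expressed in E. coli BL-21(DE3). Cluster reconstituted anaerobically with DTT, elemental sulfur and FeCl3 until A410/A280 reached about 0.38. Run anaerobically at room temperature in pH 8.0 Tris·HCl/NaCl/5% glycerol with 0.4 mM dithionite, 2 mM methyl viologen and 72 nM enzyme, across varied HMBPP. Initial rates at 732 nm fitted to Michaelis-Menten.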

IspH = settings: cited from earlier work

Structure (SMILES)	activity in IspH inhibition (in words) (A. aeolicus IspH)	also measured
Cc1ccc[n+](CC(O)(P(=O)([O-])O)P(=O)(O)O)c1 (stereo not shown) [compound 18]		Ki [1]: ~0.02 µM
O=P(O)(O)OP(=O)(O)OCc1ccc(Cl)nc1 [compound 29, (6-Chloropyridin-3-yl)-methyl-diphosphate]	lack of activity	
O=P(O)(O)OP(=O)(O)O [PPi]		IspH inhibition (weak inhibitors) (IspH): ~ 1 mM
N#CCCOP(=O)(O)OP(=O)(O)O [compound 16, 2-Cyanoethyl diphosphate]	far less active than their acetylenic counterparts	
C#CC(=O)O [propiolic acid]	poor activity	
N#CCOP(=O)(O)OP(=O)(O)O [compound 15, Cyanomethyl diphosphate]	far less active than their acetylenic counterparts	
C/C(=C\COP(=O)(O)OP(=O)(O)O)CO [HMBPP, E-4-hydroxy-3-methyl-but-2-enyl diphosphate]		Km (A. aeolicus IspH; read-out: KM for HMBPP, reconstituted A. aeolicus IspH, Michaelis-Menten fit): 5 µM and 7 µM
